# Assay results published in ChEMBL document CHEMBL1125259, “Lipophilic glycosyl phosphotriester derivatives of AZT: synthesis, NMR transmembrane transport study, and antiviral activity” (1991).
# Tests used:
# Assay type in all cases: functional
# [1] = test system: CCRF-CEM; assay: Concentration that reduced by 50% the HIV induced CPE (cytopathic effect) on day 11.; settings: Homo sapiens, 264 h, read-out: ED50 (the source's name)
# Outline: (§1)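 CEM-C113 cells (1×10^5 cells/mL) were infected with HIV-1 LAV-Bru or mock-infected, with compound dilutions in triplicate, for at least 7 days. Medium with or without drug was renewed every 3–4 days for longer runs. MTT absorbance was read at 540 nm. CD50 = 50% reduction of mock-infected absorbance; ED50 = dose giving 50% protection from CPE. Values are averages of at least two experiments.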
# [2] = test system: CCRF-CEM; assay: Concentration that reduced by 50% the HIV induced CPE (cytopathic effect) on day 22.; settings: Homo sapiens, 528 h, read-out: ED50 (the source's name); outline: as §1
# [3] = test system: CCRF-CEM; assay: Concentration required to reduce the viability of uninfected cells (CEM-CL13) by 50% on day 7.; settings: Homo sapiens, 168 h, read-out: CD50 (the source's name); outline: as §1
# [4] = target: Human immunodeficiency virus type 1 reverse transcriptase (Human immunodeficiency virus 1) (UniProt Q72547); assay: Compound ability to inhibit the production of HIV reverse transcriptase (RT) in culture supernatant of monocytic U937 on at 14 days at a concentration 1 uM
# Outline: (§2)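 HIV-1-infected monocytic U937 cultures were kept up to 14 days with compound. Supernatant RT activity was measured as for CEM-C113, as [³H] cpm/50 µL. % inhibition = 100 − 100 × (cpm of treated samples / cpm of control virus).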
# [5] = target: Human immunodeficiency virus type 1 reverse transcriptase (Human immunodeficiency virus 1) (UniProt Q72547); assay: Compound ability to inhibit the production of HIV reverse transcriptase (RT) in culture supernatant of monocytic U937 on at 7 days at a concentration 1 uM; outline: as §2
# [6] = target: Human immunodeficiency virus type 1 reverse transcriptase (Human immunodeficiency virus 1) (UniProt Q72547); assay: Compound ability to inhibit the production of HIV reverse transcriptase (RT) in preinfected PBL (peripheral blood lymphocytes) at 10 days at a concentration 1 uM
# Outline: (§3)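 PBL were infected with HIV-1 for 1 h at 37 °C, washed twice, and resuspended in complete medium with 10% interleukin-2 and anti-human α-interferon (1000 units/mL). Cells were plated at 1×10^6 cells/well with or without compound. At each time point, 50 µL supernatant was taken for RT assay ([³H]dTTP incorporation, cpm).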
# [7] = target: Human immunodeficiency virus type 1 reverse transcriptase (Human immunodeficiency virus 1) (UniProt Q72547); assay: Compound ability to inhibit the production of HIV reverse transcriptase (RT) in preinfected PBL (peripheral blood lymphocytes) at 7 days at a concentration 1 uM; outline: as §3
# [8] = target: Human immunodeficiency virus type 1 reverse transcriptase (Human immunodeficiency virus 1) (UniProt Q72547); assay: Compounds were evaluated for anti-RT activity at 0 days of culture
# Outline: (§4)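 HIV-1 (12 500 CCID50) was preincubated with compound at 25 µM final for 60 min at 37 °C, pelleted by ultracentrifugation and resuspended. RT was measured at once with poly(rA)-oligo(dT) and ³H-dTTP (1 h, 37 °C, cpm). Treated virus was then put on CEM-C113 cells for 60 min and replaced with compound-free medium. Supernatant RT was read at days 7 and 9.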
# [9] = target: Human immunodeficiency virus type 1 reverse transcriptase (Human immunodeficiency virus 1) (UniProt Q72547); assay: Compound ability to inhibit the production of HIV reverse transcriptase (RT) in culture supernatant of monocytic U937 on at 11 days at a concentration 1 uM; outline: as §2
# [10] = target: Human immunodeficiency virus type 1 reverse transcriptase (Human immunodeficiency virus 1) (UniProt Q72547); assay: Compound ability to inhibit the production of HIV reverse transcriptase (RT) in culture supernatant of CEM-CL13 on at 22 days at a concentration 0.2 uM
# Outline: (§5)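 CEM-C113 cells in RPMI 1640 with 5% heat-inactivated FCS and polybrene (2 µg/mL) were plated at 1×10^5 cells/mL with compound in PBS, in triplicate, and infected with HIV-1 LAV-Bru. From day 7, every 3–4 days, fresh medium with or without drug was added and 50 µL supernatant was taken for RT microassay. The RT microassay used poly(rA)-oligo(dT) and (methyl-³H)dTTP for 1 h at 37 °C, with TCA precipitation, read as cpm/50 µL.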
# [11] = target: Human immunodeficiency virus type 1 reverse transcriptase (Human immunodeficiency virus 1) (UniProt Q72547); assay: Compound ability to inhibit the production of HIV reverse transcriptase (RT) in culture supernatant of CEM-CL13 on at 26 days at a concentration 0.2 uM; outline: as §5
# [12] = target: Human immunodeficiency virus type 1 reverse transcriptase (Human immunodeficiency virus 1) (UniProt Q72547); assay: Compound ability to inhibit the production of HIV reverse transcriptase (RT) in culture supernatant of CEM-CL13 on at 7 days at a concentration 0.2 uM; outline: as §5
# [13] = target: Human immunodeficiency virus type 1 reverse transcriptase (Human immunodeficiency virus 1) (UniProt Q72547); assay: Compounds were evaluated for anti-RT activity by MTT dose and % cell / viability was reported at 13 days of culture
# [14] = target: Human immunodeficiency virus type 1 reverse transcriptase (Human immunodeficiency virus 1) (UniProt Q72547); assay: Compounds were evaluated for anti-RT activity by MTT dose and % cell / viability was reported at 7 days of culture
# Outline: (§6)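 HIV-1 was preincubated with compound at 25 µM for 60 min at 37 °C, pelleted, and added to CEM-C113 cells (1×10^5 cells/mL) for 60 min at 37 °C. Medium was then replaced without compound. At days 7 and 9, viability was read by MTT assay on 100 µL of cell suspension.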
# [15] = target: Human immunodeficiency virus type 1 reverse transcriptase (Human immunodeficiency virus 1) (UniProt Q72547); assay: Percent inhibition evaluated for anti-RT activity at 7 days of culture; parameters: concentration or dose not given beside the values; settings: concentration not given here; outline: as §4
# [16] = target: Human immunodeficiency virus type 1 reverse transcriptase (Human immunodeficiency virus 1) (UniProt Q72547); assay: Percent inhibition evaluated for anti-RT activity at 9 days of culture; parameters: concentration or dose not given beside the values; settings: concentration not given here; outline: as §4
# [17] = target: Human immunodeficiency virus type 1 reverse transcriptase (Human immunodeficiency virus 1) (UniProt Q72547); assay: Percent inhibition measured as the production of HIV reverse transcriptase (RT) in culture supernatant of monocytic U937 on at 11 days at a concentration 1 uM
# Outline: (§7)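 U937 cells in RPMI 1640 with 5% heat-inactivated FCS, penicillin, streptomycin and polybrene (2 μg/mL), 37 °C, 5% CO2. Infected with HIV-1 LAV-Bru; compounds diluted in PBS. 50 μL supernatant aliquots were assayed for RT: 1 h, 37 °C, pH 7.8, Mg2+, poly(rA)-oligo(dT), [3H]dTTP, TCA-pyrophosphate stop, filter counting. % inhibition = 100 − 100 × (treated cpm / virus-control cpm).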
# [18] = target: Human immunodeficiency virus type 1 reverse transcriptase (Human immunodeficiency virus 1) (UniProt Q72547); assay: Percent inhibition measured as the production of HIV reverse transcriptase (RT) in culture supernatant of monocytic U937 on at 14 days at a concentration 1 uM; outline: as §7
# [19] = target: Human immunodeficiency virus type 1 reverse transcriptase (Human immunodeficiency virus 1) (UniProt Q72547); assay: Percent inhibition measured as the production of HIV reverse transcriptase (RT) in culture supernatant of monocytic U937 on at 7 days at a concentration 1 uM; outline: as §7
# [20] = target: Human immunodeficiency virus type 1 reverse transcriptase (Human immunodeficiency virus 1) (UniProt Q72547); assay: Compounds were evaluated for anti-RT activity by MTT dose and %protection was reported at 13 days of culture
# [21] = target: Human immunodeficiency virus type 1 reverse transcriptase (Human immunodeficiency virus 1) (UniProt Q72547); assay: Compounds were evaluated for anti-RT activity by MTT dose and %protection was reported at 7 days of culture; outline: as §6
# [22] = target: Human immunodeficiency virus type 1 reverse transcriptase (Human immunodeficiency virus 1) (UniProt Q72547); assay: Compound ability to inhibit the production of HIV reverse transcriptase (RT) in preinfected PBL (peripheral blood lymphocytes) at 10 days at a concentration 5 uM; outline: as §3
# [23] = target: Human immunodeficiency virus type 1 reverse transcriptase (Human immunodeficiency virus 1) (UniProt Q72547); assay: Compound ability to inhibit the production of HIV reverse transcriptase (RT) in preinfected PBL (peripheral blood lymphocytes) at 14 days at a concentration 1 uM; outline: as §3
# [24] = target: Human immunodeficiency virus type 1 reverse transcriptase (Human immunodeficiency virus 1) (UniProt Q72547); assay: Compound ability to inhibit the production of HIV reverse transcriptase (RT) in preinfected PBL (peripheral blood lymphocytes) at 14 days at a concentration 5 uM; outline: as §3
# [25] = target: Human immunodeficiency virus type 1 reverse transcriptase (Human immunodeficiency virus 1) (UniProt Q72547); assay: Compound ability to inhibit the production of HIV reverse transcriptase (RT) in preinfected PBL (peripheral blood lymphocytes) at 21 days at a concentration 5 uM; outline: as §3
# [26] = target: Human immunodeficiency virus type 1 reverse transcriptase (Human immunodeficiency virus 1) (UniProt Q72547); assay: Compound ability to inhibit the production of HIV reverse transcriptase (RT) in preinfected PBL (peripheral blood lymphocytes) at 7 days at a concentration 5 uM; outline: as §3
SMILES,EC50 [1] [nM],EC50 [2] [nM],CC50 [3] [nM],Activity (c.p.m. 50ul-1) [4],Activity (c.p.m. 50ul-1) [5],Activity (c.p.m. 50ul-1) [6],Activity (c.p.m. 50ul-1) [7],Activity (c.p.m. 50ul-1) [8],Activity (c.p.m. 50ul-1) [9],Activity (c.p.m. 50ul-1) [10],Activity (c.p.m. 50ul-1) [11],Activity (c.p.m. 50ul-1) [12],Cell viability [13] [%],Cell viability [14] [%],inhibition [15] [%],inhibition [16] [%],inhibition [17] [%],inhibition [18] [%],inhibition [19] [%],Protection [20] [%],other results
CCCCCCCCCCCCCCCCOP(=O)(OCCO[C@H]1O[C@H](CO)[C@@H](O)[C@H](O)[C@@H]1O)OCC1OC(n2cc(C)c(=O)[nH]c2=O)CC1N=[N+]=[N-] (stereo not given in full),1000,1300,20000,55000,401000,60200,30200,13000,243000,52000,61000,3900,12,41,0,0,0,0,0,0,Protection [21]: 21%
CCCCCCCCCCCCCCCCOP(=O)(OC[C@H]1OC(O)[C@@H](O)[C@@H](O)[C@@H]1O)OC[C@H]1OC(n2cc(C)c(=O)[nH]c2=O)C[C@@H]1N=[N+]=[N-] (stereo not given in full),300,400,2600,35000,122000,71500,9320,17000,225000,24000,73000,4000,25,77,71,68,0,0,51,10,Activity (c.p.m. 50ul-1) [22]: 28000; Activity (c.p.m. 50ul-1) [23]: 114000; Activity (c.p.m. 50ul-1) [24]: 58300; Activity (c.p.m. 50ul-1) [25]: 22400; Activity (c.p.m. 50ul-1) [26]: 3140; Protection [21]: 68%
Cc1cn([C@H]2C[C@H](N=[N+]=[N-])[C@@H](CO)O2)c(=O)[nH]c1=O [ZIDOVUDINE],120,450,26000,37000,36000,757,972,19000,134000,6400,28000,1500,34,100,92,76,7,0,85,26,Activity (c.p.m. 50ul-1) [22]: 984; Activity (c.p.m. 50ul-1) [23]: 2020; Activity (c.p.m. 50ul-1) [24]: 302; Activity (c.p.m. 50ul-1) [25]: 542; Activity (c.p.m. 50ul-1) [26]: 965; Protection [21]: 100%
CCCCCCCCCCCCCCCCOP(=O)(OC[C@H]1OC(O)[C@H](O)[C@@H](O)[C@@H]1O)OC[C@H]1OC(n2cc(C)c(=O)[nH]c2=O)C[C@@H]1N=[N+]=[N-] (stereo not given in full),180,800,11000,4000,66000,26300,3490,16000,68000,45000,64000,4500,39,85,87,58,53,79,73,28,Activity (c.p.m. 50ul-1) [22]: 36400; Activity (c.p.m. 50ul-1) [23]: 144000; Activity (c.p.m. 50ul-1) [24]: 157000; Activity (c.p.m. 50ul-1) [25]: 150000; Activity (c.p.m. 50ul-1) [26]: 8210; Protection [21]: 81%
Cc1cn([C@H]2C[C@H](N=[N+]=[N-])[C@@H](COP(=O)(O)OC[C@H]3OC(O)[C@H](O)[C@@H](O)[C@@H]3O)O2)c(=O)[nH]c1=O (stereo not given in full),160,900,30000,17000,158000,771,1010,32000,145000,2200,65000,1600,17,50,70,10,0,9,36,0,Activity (c.p.m. 50ul-1) [22]: 798; Activity (c.p.m. 50ul-1) [23]: 408; Activity (c.p.m. 50ul-1) [24]: 732; Activity (c.p.m. 50ul-1) [25]: 373; Activity (c.p.m. 50ul-1) [26]: 890
Cc1cn([C@H]2C[C@H](N=[N+]=[N-])[C@@H](COP(=O)(O)OCCO[C@H]3O[C@H](CO)[C@@H](O)[C@H](O)[C@@H]3O)O2)c(=O)[nH]c1=O,150,600,25000,25000,306000,4400,923,30000,174000,27000,70000,4400,20,39,25,0,0,0,0,7,Activity (c.p.m. 50ul-1) [22]: 1100; Activity (c.p.m. 50ul-1) [23]: 39700; Activity (c.p.m. 50ul-1) [24]: 471; Activity (c.p.m. 50ul-1) [25]: 3380; Activity (c.p.m. 50ul-1) [26]: 855; Protection [21]: 20%
